ChEMBL document CHEMBL1165989, “Characterization of pseudacyclins A-E, a suite of cyclic peptides produced by Pseudallescheria boydii” (J Nat Prod, 2010)
Calls of active or inactive are those of the source. The calls are words filed in the database; no cut-off is given here.

Key:
Candida parapsilosis = experiment: Antimicrobial activity against Candida parapsilosis; assay type: functional, organism-based
Staphylococcus aureus = experiment: Antimicrobial activity against Staphylococcus aureus; assay type: functional, organism-based
Streptococcus pyogenes = experiment: Antimicrobial activity against Streptococcus hemolyticus; assay type: functional, organism-based
[1] = Inhibition of NO synthase activity in mouse B10R cells assessed as LPS-induced NO production after 24 hrs; assay type: cell-based
In short: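 B10R macrophages stimulated with […] (0.5 µg/mL). NO-synthase activity was read as NO2- production over 24 h, and an IC50 was derived.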

Candida albicans = experiment: Antimicrobial activity against Candida albicans; assay type: functional, organism-based
Enterococcus faecalis = experiment: Antimicrobial activity against Enterococcus faecalis; assay type: functional, organism-based
[2] = Cytotoxicity against mitogen-activated human lymphocytes by MTT assay; assay type: cell-based; conditions: Lymphocyte
Candida tropicalis = experiment: Antimicrobial activity against Candida tropicalis; assay type: functional, organism-based
[3] = Cytotoxicity against resting human lymphocytes by MTT assay; assay type: cell-based; conditions: Lymphocyte
Escherichia coli = experiment: Antimicrobial activity against Escherichia coli; assay type: functional, organism-based
Pichia kudriavzevii = experiment: Antimicrobial activity against Candida krusei; assay type: functional, organism-based

**Q.** Which inhibition (Candida parapsilosis) does the source give for CC[C@H](C)[C@H](NC(C)=O)C(=O)N[C@H]1CCCNC(=O)[C@H]([C@@H](C)CC)NC(=O)[C@H]([C@@H](C)CC)NC(=O)[C@@H]2CCCN2C(=O)[C@@H](Cc2ccccc2)NC1=O [PSEUDACYCLIN A] here?
**A.** inactive

**Q.** What about the inhibition (Staphylococcus aureus) of the same compound?
**A.** inactive

**Q.** What about the inhibition (Streptococcus pyogenes) of the same compound?
**A.** inactive

**Q.** And the IC50 [1]?
**A.** 41.4 µM

**Q.** What about the inhibition (Candida albicans) of the same compound?
**A.** inactive

**Q.** And the inhibition (Enterococcus faecalis)?
**A.** inactive

**Q.** What about the IC50 [2] of the same compound?
**A.** 12.9 µM

**Q.** What about the inhibition (Candida tropicalis) of the same compound?
**A.** inactive

**Q.** And the IC50 [3]?
**A.** 32 µM

**Q.** And the inhibition (Escherichia coli)?
**A.** inactive

**Q.** What about the inhibition (Pichia kudriavzevii) of the same compound?
**A.** inactive
